According to ChEMBL document CHEMBL4251623, “Synthesis and evaluation of 2-(3-arylureido)pyridines and 2-(3-arylureido)pyrazines as potential modulators of Aβ-induced mitochondrial dysfunction in Alzheimer's disease” (Eur J Med Chem, 2018):

Legend:
Mus musculus [1] = species on record: Mus musculus; test: Inhibition of amyloid beta (1 to 42)-induced mPTP opening in mouse HT22 cells assessed as reduction in mitochondrial membrane potential loss by measuring green to red fluorescence ratio at 5 uM preincubated for 10 mins followed by amyloid beta (1 to 42) addition and measured every 1 hr for 3 hrs by JC1 staining based fluorescence assay relative to control; type: cell-based; parameters: scale not given: the % may be the effect or the level left
Summary of the method: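 HT-22 cells (30,000/well) were seeded one day before and loaded with 7.5 µM final JC-1 in phenol red-free Opti-MEM for 1 h 15 min at 37 °C, then washed with PBS. Compound (5 µM) was added for 10 min at 37 °C, then Aβ1-42 (5 µM). Red (ex/em 530/580 nm) and green (485/530 nm) fluorescence were read hourly for 3 h. Green/red ratio was expressed versus Aβ alone (100%), as mean of duplicates.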

HT-22 = test: Toxicity in mouse HT22 cells assessed as ATP production level at 5 uM after 7 hrs by luciferase based assay relative to control; type: cell-based; conditions: ht-22, 7 h
Summary of the method: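 HT-22 cells (10,000/well, seeded the day before; DMEM, 10% FBS, 37 °C, 5% CO2) were exposed to compound (5 µM per footnote) without Aβ for 7 h at 37 °C. Cells were lysed in 1% Triton X-100/TBST, equal protein (BCA) was taken, and ATP was measured with a luciferase kit. Result is % ATP production relative to vehicle; mean of duplicates.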

[2] = Cytotoxicity against mouse HT22 cells assessed as cell viability at 5 uM after 24 hrs by MTT assay relative to control; type: cell-based, HT-22; conditions: read-out: Activity
Summary of the method: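 HT-22 cells (5000/well) got compound at 5 µM for 24 h at 37 °C. MTT was added for 2 h, then solubilizer (10% Triton X-100 in isopropanol, 0.1 M HCl) for 1 h at room temperature. Absorbance was read at 570 nm, vehicle-subtracted, and expressed as % viability; mean of duplicates.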

Mus musculus [3] = species on record: Mus musculus; test: Inhibition of amyloid beta (1 to 42)-induced mPTP opening in mouse HT22 cells assessed as protection against amyloid beta (1 to 42)-induced deterioration of ATP production by measuring ATP recovery at 5 uM preincubated for 10 mins followed by amyloid beta (1 to 42) addition and measured after 7 hrs relative to control; type: cell-based; parameters: scale not given: the % may be the effect or the level left
Summary of the method: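 HT-22 cells (10,000/well, seeded the day before) got compound for 10 min at 37 °C, then Aβ1-42; per footnote, both were at 5 µM. After 7 h at 37 °C, cells were washed, lysed in 1% Triton X-100/TBST and protein-normalized by BCA. ATP was measured with a luciferase kit. Aβ-injured level was set to 0 and vehicle to 100% recovery; mean of duplicates.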

Mus musculus [4] = species on record: Mus musculus; test: Inhibition of amyloid beta (1 to 42)-induced mPTP opening in mouse HT22 cells assessed as neuroprotective activity against amyloid beta (1 to 42)-induced toxicity at 5 uM measured after 24 hrs by MTT assay relative to control; type: cell-based
Summary of the method: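 HT-22 cells (5000/well) were pretreated with compound for 10 min, then Aβ1-42 was added, both at 5 µM, for 24 h at 37 °C. Viability was read by MTT (2 h; acidic Triton/isopropanol solubilization; A570). Aβ-treated viability was set to 0 and vehicle to 100% protection; mean of duplicates.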

O=C(Nc1ccccc1F)Nc1ncccc1OCc1ccccc1Cl
Activity (Mus musculus [1]): 38%

O=C(NCc1ccccc1)Nc1ncccc1OCc1cccc(F)c1
Activity (Mus musculus [1]): 9%

Cc1ccc(NC(=O)Nc2ncccc2OCc2cccc(Cl)c2)cc1
Activity (Mus musculus [1]): 26% | Activity (HT-22): 108% | viability at 24 h, 5 µM [2]: 95% | Activity (Mus musculus [3]): 54% | percent protection against Aβ1-42 toxicity (Mus musculus [4]): 17%

O=C(Nc1ccccc1F)Nc1ncccc1OCc1cccc(Cl)c1
Activity (Mus musculus [1]): 11% | Activity (HT-22): 104% | viability at 24 h, 5 µM [2]: 115% | Activity (Mus musculus [3]): 43% | percent protection against Aβ1-42 toxicity (Mus musculus [4]): 67%

O=C(Nc1ccccc1F)Nc1ncccc1OCc1ccccc1
Activity (Mus musculus [1]): 69%

O=C(Nc1cccc(Cl)c1)Nc1ncccc1OCc1ccc(F)cc1
Activity (Mus musculus [1]): 91%

O=C(Nc1cccc(F)c1)Nc1ncccc1OCc1ccccc1Cl
Activity (Mus musculus [1]): 32% | Activity (HT-22): 106% | viability at 24 h, 5 µM [2]: 86% | Activity (Mus musculus [3]): 78% | percent protection against Aβ1-42 toxicity (Mus musculus [4]): 14%

O=C(Nc1cccc(Cl)c1)Nc1ncccc1OCc1ccc(Cl)cc1
Activity (Mus musculus [1]): 46%

O=C(Nc1cccc(F)c1)Nc1nccnc1OCc1ccccc1
Activity (Mus musculus [1]): 111%

O=C(Nc1ncccc1OCc1cccc(Cl)c1)Nc1cccc2ccccc12
Activity (Mus musculus [1]): 106%

O=C(Nc1cccc(F)c1)Nc1ncccc1OCc1ccc(Cl)cc1
Activity (Mus musculus [1]): 15%

O=C(Nc1cccc(F)c1)Nc1ncccc1OCc1cccc(F)c1
Activity (Mus musculus [1]): 34%

O=C(Nc1cccc(Cl)c1)Nc1ncccc1OCc1cccc(Cl)c1
Activity (Mus musculus [1]): 55%

Cc1ccc(NC(=O)Nc2ncccc2OCc2ccc(Cl)cc2)cc1
Activity (Mus musculus [1]): 44%

O=C(Nc1ccc(Cl)c(Cl)c1)Nc1ncccc1OCc1ccc(Cl)cc1
Activity (Mus musculus [1]): 47%

Cc1ccc(NC(=O)Nc2ncccc2OCc2ccccc2Cl)cc1
Activity (Mus musculus [1]): 22%

O=C(Nc1ccccc1F)Nc1ncccc1OCc1ccc(F)cc1
Activity (Mus musculus [1]): 27%

O=C(Nc1cccc(F)c1)Nc1ncccc1OCc1cccc(Cl)c1
Activity (Mus musculus [1]): 13% | Activity (HT-22): 99% | viability at 24 h, 5 µM [2]: 91% | Activity (Mus musculus [3]): 69% | percent protection against Aβ1-42 toxicity (Mus musculus [4]): 38%

O=C(Nc1ccccc1F)Nc1nccnc1OCc1ccccc1
Activity (Mus musculus [1]): 123%

O=C(NCc1ccccc1)Nc1nccnc1OCc1cccc(F)c1
Activity (Mus musculus [1]): 69%

O=C(Nc1ccccc1F)Nc1ncccc1OCc1cccc(F)c1
Activity (Mus musculus [1]): 23%

O=C(Nc1ccccc1)Nc1ncccc1OCc1cccc(Cl)c1
Activity (Mus musculus [1]): 14% | Activity (HT-22): 109% | viability at 24 h, 5 µM [2]: 98% | Activity (Mus musculus [3]): 90% | percent protection against Aβ1-42 toxicity (Mus musculus [4]): 31%

O=C(Nc1cccc(F)c1)Nc1ncccc1OCc1ccccc1
Activity (Mus musculus [1]): 13%

O=C(Nc1ccccc1)Nc1ncccc1OCc1ccccc1Cl
Activity (Mus musculus [1]): 80%

Cc1ccc(NC(=O)Nc2ncccc2OCc2cccc(F)c2)cc1
Activity (Mus musculus [1]): 22%

O=C(Nc1ccc(Cl)c(Cl)c1)Nc1ncccc1OCc1cccc(Cl)c1
Activity (Mus musculus [1]): 10%

O=C(Nc1ccc(Cl)c(Cl)c1)Nc1ncccc1OCc1ccccc1Cl
Activity (Mus musculus [1]): 36% | Activity (HT-22): 123% | viability at 24 h, 5 µM [2]: 60%

O=C(Nc1cccc(Cl)c1)Nc1ncccc1OCc1ccccc1Cl
Activity (Mus musculus [1]): 25% | Activity (HT-22): 124% | viability at 24 h, 5 µM [2]: 84% | Activity (Mus musculus [3]): 91% | percent protection against Aβ1-42 toxicity (Mus musculus [4]): 21%

Cc1ccc(NC(=O)Nc2nccnc2OCc2cccc(F)c2)cc1
Activity (Mus musculus [1]): 96%

O=C(Nc1cccc(F)c1)Nc1nccnc1OCc1cccc(F)c1
Activity (Mus musculus [1]): 98%

O=C(Nc1ccc(Cl)c(Cl)c1)Nc1ncccc1OCc1ccccc1
Activity (Mus musculus [1]): 19%

O=C(Nc1ncccc1OCc1ccc(Cl)cc1)Nc1cccc2ccccc12
Activity (Mus musculus [1]): 52%

O=C(Nc1ccc(Cl)c(Cl)c1)Nc1ncccc1OCc1cccc(F)c1
Activity (Mus musculus [1]): 35%

NC(=O)CN1CCCC1=O [PIRACETAM]
Activity (HT-22): 88% | Activity (Mus musculus [3]): 127% | percent protection against Aβ1-42 toxicity (Mus musculus [4]): 29%

O=C(Nc1cccc(F)c1)Nc1ncccc1OCc1ccc(F)cc1
Activity (Mus musculus [1]): 18%

O=C(Nc1ccccc1F)Nc1ncccc1OCc1ccc(Cl)cc1
Activity (Mus musculus [1]): 27%

O=C(Nc1ccccc1)Nc1ncccc1OCc1cccc(F)c1
Activity (Mus musculus [1]): 23%

O=C(Nc1ccc(C(F)(F)F)cc1)Nc1ncccc1OCc1ccc(Cl)cc1
Activity (Mus musculus [1]): 91%

O=C(Nc1ccc(Cl)c(Cl)c1)Nc1nccnc1OCc1cccc(F)c1
Activity (Mus musculus [1]): 101%

O=C(Nc1ncccc1OCc1ccccc1Cl)Nc1cccc2ccccc12
Activity (Mus musculus [1]): 77%

O=C(Nc1ccc(C(F)(F)F)cc1)Nc1ncccc1OCc1cccc(Cl)c1
Activity (Mus musculus [1]): 27%

O=C(Nc1ccc(C(F)(F)F)cc1)Nc1ncccc1OCc1cccc(F)c1
Activity (Mus musculus [1]): 23%
